{"source": "paper PMC3790193", "about": "(British Journal of Cancer, 2013)", "key": {"Calu-6 tumours [1]": {"test_system": "Calu-6 tumours", "experiment": "Gene methylation profiling of tumours", "type": "in vivo, Rowett nude rats", "summary_of_the_method": "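Bisulphite-treated DNA from Calu-6 lung tumours (three per rat, four rats per group: vehicle, i.p. or aerosol) run on HM450K arrays. Normal bronchial epithelial lines from three never smokers used as reference. Probes from 200 bp 5′ of TSS through 5′-UTR; X, Y and imprinted genes excluded. Background corrected by normal-exponential method; β-values 0–1. Genes with normal β ⩾0.2 excluded. Vehicle β ⩾0.45 counted as methylated; ⩾20% β drop counted as demethylation.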"}, "Calu-6 cells [2]": {"test_system": "Calu-6 cells", "conditions": "systemic delivery, previous study; ref Belinsky et al, 2011; cited from earlier work"}, "[3]": {"type": "in vivo, Rowett nude rats", "conditions": "for half-life / AUC: male, Rowett nude (Cr:NIH-ru), rat", "summary_of_the_method": "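Male Rowett nude rats dosed once with drug in saline: 2 mg kg−1 i.p., or aerosol over 90 min nose-only (0.6 mg kg−1 deposited). Deposited dose = aerosol concentration × minute volume × time × deposition fraction (~10%) ÷ body weight. Three rats per group killed at each of 11 times over 96 h. Plasma and lung extracted by solid-phase extraction; LC/MS/MS on C18 column (25 °C), positive ESI. Non-compartmental analysis of per-time-point means.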"}, "Calu-6 tumours [4]": {"test_system": "Calu-6 tumours", "experiment": "Gene expression in lung tumours", "type": "in vivo, Rowett nude rats", "summary_of_the_method": "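Male nude rats (8–10 weeks) given orotracheal Calu-6 cells. From week 3 they received saline, 2 mg kg−1 i.p., or 0.6 mg kg−1 aerosol on 4 consecutive days for 4 weeks. Five tumours from each of four rats per group; RNA by TRI-reagent, 1 μg reverse transcribed; TaqMan qPCR normalised to GAPDH. 2−ΔΔCt relative to vehicle tumours; triplicate assays; mean±s.e.m.; two-sample t-test.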"}, "Calu-6 cells [5]": {"test_system": "Calu-6 cells", "experiment": "Orthotopic lung cancer model, tumour burden", "type": "in vivo, Rowett nude rats", "conditions": "for reduction in tumour burden: vs vehicle", "summary_of_the_method": "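Calu-6 cells instilled orotracheally into male nude rats. From 3 weeks, groups of 20 received saline, 2 mg kg−1 i.p., or 0.6 mg kg−1 aerosol on 4 consecutive days over 4 weeks. At 7 weeks, lungs weighed; burden = tumour-bearing minus normal lung weight (rats without tumour cells). Lungs inflated with 10% neutral-buffered formalin at 25 cm for 6 h; 5-μm paraffin sections, H&E. t-test/ANOVA.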"}, "Aerosol characterisation": {"experiment": "Aerosol characterisation", "type": "physicochemical", "conditions": "nebulised solution 5 mg ml^−1, Pari LC Plus nebulisers", "summary_of_the_method": "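Aerosol from a 5 mg ml−1 solution made by three jet nebulisers, piped through a ~24 in, 1.58-cm stainless tube into a 52-port flow-past nose-only chamber (exhaust ~14 l min−1). Concentration measured gravimetrically on membrane filters. Particle size sampled from the breathing zone with a Mercer-style cascade impactor at ~2.0 l min−1; MMAD calculated from the impactor data.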"}, "lung cancer": {"test_system": "lung cancer", "conditions": "nebuliser, ref Lemarie et al, 2011, cited from earlier work"}, "[6]": {"conditions": "aerosol, 0.6 mg kg^−1 inhaled deposited dose, 90 min nose-only, single dose"}, "[7]": {"conditions": "plasma, inhaled or intranasal, 0.6 mg/kg"}, "[8]": {"conditions": "systemic, intraperitoneal injection 2 mg kg^−1, single dose"}}, "note": "Read-outs that look alike come from different tables or passages of the source.", "data": [{"compound": "Nc1ncn([C@@H]2O[C@H](CO)[C@@H](O)[C@H]2O)c(=O)n1", "note": "[5-Aza, 5-azacytidine]", "values": [{"measurement": "average number of genes showing ⩾20% demethylation", "setting": "Calu-6 tumours [1]; aerosol delivery", "value": 521, "unit": "genes"}, {"measurement": "genes classified as methylated in the Calu-6 tumours that responded", "setting": "Calu-6 tumours [1]; aerosol delivery, on average", "value": "approximately 50%"}, {"measurement": "genes commonly demethylated in 75% of tumours", "setting": "Calu-6 tumours [1]; aerosol exposure", "value": 501, "unit": "genes"}, {"measurement": "genes in common across all tumours demethylated ⩾20%", "setting": "Calu-6 tumours [1]; aerosol-treated rats", "value": 300, "unit": "genes"}, {"measurement": "average number of genes showing ⩾20% demethylation", "setting": "Calu-6 tumours [1]; systemic delivery", "value": 352, "unit": "genes"}, {"measurement": "genes commonly demethylated in 75% of tumours", "setting": "Calu-6 tumours [1]; systemic exposure", "value": 275, "unit": "genes"}, {"measurement": "genes in common across all tumours demethylated ⩾20%", "setting": "Calu-6 tumours [1]; systemic treatment", "value": 20, "unit": "genes"}, {"measurement": "pleomorphic cell population in residual tumour", "setting": "Calu-6 cells [2]", "value": "< 5 % of the residual tumour"}, {"measurement": "AUC Lung", "setting": "[3]; [6]", "value": 8460, "unit": "ng·h/mL"}, {"measurement": "Concentrationmax Lung", "setting": "[3]; [6]", "value": 7883, "unit": "ng/mL"}, {"measurement": "Concentrationmax Plasma", "setting": "[3]; [6]", "value": 893, "unit": "ng/mL"}, {"measurement": "half-life", "setting": "[3]; lung, inhaled or intranasal, 0.6 mg/kg", "value": 110, "unit": "min"}, {"measurement": "half-life", "setting": "[3]; lung, ip, 2 mg/kg", "value": 8.4, "unit": "min"}, {"measurement": "AUC", "setting": "[3]; [7]", "value": 1890, "unit": "ng·h/mL"}, {"measurement": "half-life", "setting": "[3]; [7]", "value": 74.4, "unit": "min"}, {"measurement": "AUC", "setting": "[3]; plasma, ip, 2 mg/kg", "value": 19100, "unit": "ng·h/mL"}, {"measurement": "half-life", "setting": "[3]; plasma, ip, 2 mg/kg", "value": 25.2, "unit": "min"}, {"measurement": "AUC Lung", "setting": "[3]; [8]", "value": 1082, "unit": "ng·h/mL"}, {"measurement": "Concentrationmax Lung", "setting": "[3]; [8]", "value": 2147, "unit": "ng/mL"}, {"measurement": "Concentrationmax Plasma", "setting": "[3]; [8]", "value": "15 492 ng ml^−1"}, {"measurement": "effect on the expression of Bik", "setting": "Calu-6 tumours [4]; aerosol delivery compared with systemic delivery, P<0.001", "value": "more profound effect"}, {"measurement": "expression of p21 (WAF1)", "setting": "Calu-6 tumours [4]; following systemic or aerosol delivery", "value": "increased to a similar extent"}, {"measurement": "Lung weight, mean±s.d.", "setting": "Calu-6 cells [5]; aerosol 0.6 mg kg^−1, 4 consecutive days over 4 consecutive weeks, N=17", "value": "3.72 ± 0.82", "unit": "g"}, {"measurement": "reduction in tumour burden", "setting": "Calu-6 cells [5]; aerosol delivery over 4 weeks", "value": 29, "unit": "%"}, {"measurement": "removal of the pleomorphic cell population of tumours", "setting": "Calu-6 cells [5]; inhaled delivery, histology (not shown)", "value": "equally effective as systemic delivery"}, {"measurement": "weight gain of rats", "setting": "Calu-6 cells [5]; irrespective of treatment route", "value": "15–20%"}, {"measurement": "Lung weight, mean±s.d.", "setting": "Calu-6 cells [5]; systemic 2 mg kg^−1, 4 consecutive days over 4 consecutive weeks, N=18", "value": "3.58 ± 0.95", "unit": "g"}, {"measurement": "reduction in tumour burden", "setting": "Calu-6 cells [5]; systemic delivery over 4 weeks", "value": 34, "unit": "%"}, {"measurement": "average MMAD (mean mass aerodynamic diameter)", "setting": "Aerosol characterisation", "value": 0.71, "unit": "μm"}]}, {"compound": "Nc1ccn([C@@H]2O[C@H](CO)[C@@H](O)C2(F)F)c(=O)n1", "note": "[Gemcitabine]", "values": [{"measurement": "total dose delivered to the lungs, on average", "setting": "lung cancer; 1 day per week for 9 consecutive weeks", "value": "42±16", "unit": "%"}, {"measurement": "toxicity", "setting": "lung cancer", "value": "no haematologic toxicity, nephrotoxicity, or neurotoxicity were observed"}]}]}
